Usually T/C stands for the ratio of treated to control.

Series [1] deals with Mus musculus. The series can be described thus: Toxicity in mouse allografted with mouse L1210 cells assessed as survival at 50 mg/kg. Type of series: organism-based. Also noted: dose 50 mg/kg. The conditions noted are these: in vivo. The gist of the method: (§1)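 Mice bearing L1210 leukemia, six per dose group, given compound as a suspension across a range of mg/kg doses. Antitumor read-out is T/C, with cures per group recorded. Toxicity is judged by body weight loss, with loss over 4 g flagged.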

Series [2] deals with Mus musculus. The series is described as follows: Toxicity in mouse allografted with mouse L1210 cells assessed as survival at 25 mg/kg. Type of series: organism-based. Also noted: dose 25 mg/kg. The conditions noted are these: in vivo. The procedure, abridged:
as §1

Series [3] has as its system Mus musculus. The series can be described thus: Toxicity in mouse allografted with mouse L1210 cells assessed as change in body weight at 100 mg/kg relative to control. It counts as organism-based. Also noted: dose 100 mg/kg. The conditions noted are these: in vivo. The procedure, abridged: as §1
In series [4] the test system is Mus musculus. The series is described as follows: Toxicity in mouse allografted with mouse L1210 cells assessed as change in body weight at 50 mg/kg relative to control. It counts as organism-based. The arrangement: dose 50 mg/kg. The conditions noted are these: in vivo. The procedure, abridged:
as §1

In series [5] the test system is Mus musculus. The series can be described thus: Toxicity in mouse allografted with mouse L1210 cells assessed as change in body weight at 25 mg/kg relative to control. Type of series: organism-based. Also noted: dose 25 mg/kg. The conditions noted are these: in vivo. The procedure, abridged:
as §1

In series [6] the test system is Mus musculus. The series can be described thus: Toxicity in mouse allografted with mouse L1210 cells assessed as change in body weight at 12.5 mg/kg relative to control. Type of series: organism-based. Also noted: dose 12.5 mg/kg. The conditions noted are these: in vivo. The procedure, abridged: as §1
In series [7] the test system is Mus musculus. The series is described as follows: Toxicity in mouse allografted with mouse L1210 cells assessed as change in body weight at 6.25 mg/kg relative to control. It counts as organism-based. The arrangement: dose 6.25 mg/kg. The conditions noted are these: in vivo. The procedure, abridged: as §1
Series [8] has as its system L1210. The series is described as follows: Antitumor activity against mouse L1210 cells allografted in mouse assessed as tumor growth inhibition at 50 mg/kg relative to control. Type of series: functional. The procedure, abridged: as §1
For series [9], the system named is L1210. The series is described as follows: Antitumor activity against mouse L1210 cells allografted in mouse assessed as tumor growth inhibition at 25 mg/kg relative to control. It counts as functional. The procedure, abridged: as §1
Series [10] relates to L1210. The series is described as follows: Antitumor activity against mouse L1210 cells allografted in mouse assessed as tumor growth inhibition at 12.5 mg/kg relative to control. It counts as functional. The gist of the method: as §1
Series [11] deals with L1210. The series is described as follows: Antitumor activity against mouse L1210 cells allografted in mouse assessed as tumor growth inhibition at 6.25 mg/kg relative to control. Type of series: functional. The procedure, abridged:
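L1210 leukemia in mice, six per group; compound given as a suspension across a range of dose levels; activity expressed as T/C, with cures and weight loss recorded.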

Series [12] has as its system Mus musculus. The series is described as follows: Toxicity in mouse allografted with mouse L1210 cells assessed as survival at 12.5 mg/kg. It counts as organism-based. Also noted: dose 12.5 mg/kg. The conditions noted are these: in vivo. The procedure, abridged: as §1
The subject of series [13] is Mus musculus. The series can be described thus: Toxicity in mouse allografted with mouse L1210 cells assessed as survival at 6.25 mg/kg. It counts as organism-based. The arrangement: dose 6.25 mg/kg. The conditions noted are these: in vivo. The gist of the method:
as §1

The species named for series [14] is Rattus norvegicus. The series can be described thus: Inhibition of prolactin release in rat at 10 ug relative to control. It counts as functional.
Series [15] concerns Mus musculus. The series can be described thus: Toxicity in mouse allografted with mouse L1210 cells assessed as survival at 400 mg/kg. Also noted: dose 400 mg/kg. The conditions noted are these: in vivo. Type of series: organism-based. The procedure, abridged:
as §1

The subject of series [16] is Mus musculus. The series is described as follows: Toxicity in mouse allografted with mouse L1210 cells assessed as survival at 200 mg/kg. It counts as organism-based. The arrangement: dose 200 mg/kg. The conditions noted are these: in vivo. The procedure, abridged: as §1
The test system of series [17] is Mus musculus. The series is described as follows: Toxicity in mouse allografted with mouse L1210 cells assessed as survival at 100 mg/kg. Type of series: organism-based. The arrangement: dose 100 mg/kg. The conditions noted are these: in vivo. The gist of the method: as §1
Series [18] has as its system Mus musculus. The series is described as follows: Toxicity in mouse allografted with mouse L1210 cells assessed as change in body weight at 400 mg/kg relative to control. The arrangement: dose 400 mg/kg. The conditions noted are these: in vivo. Type of series: organism-based. The gist of the method:
as §1

In series [19] the test system is Mus musculus. The series is described as follows: Toxicity in mouse allografted with mouse L1210 cells assessed as change in body weight at 200 mg/kg relative to control. Type of series: organism-based. The arrangement: dose 200 mg/kg. The conditions noted are these: in vivo. The gist of the method: as §1
Series [20] relates to L1210. The series can be described thus: Antitumor activity against mouse L1210 cells allografted in mouse assessed as tumor growth inhibition at 200 mg/kg relative to control. Type of series: functional. The gist of the method:
as §1

For series [21], the system named is L1210. The series can be described thus: Antitumor activity against mouse L1210 cells allografted in mouse assessed as tumor growth inhibition at 100 mg/kg relative to control. Type of series: functional. The procedure, abridged:
as §1

The test system of series [22] is Mus musculus. The series is described as follows: Toxicity in mouse allografted with mouse P388 cells assessed as survival at 100 mg/kg. It counts as organism-based. The conditions noted are these: in vivo. Also noted: dose 100 mg/kg.
Series [23] concerns Mus musculus. The series is described as follows: Toxicity in mouse allografted with mouse P388 cells assessed as survival at 50 mg/kg. It counts as organism-based. Also noted: dose 50 mg/kg. The conditions noted are these: in vivo.
Series [24] has as its system Mus musculus. The series can be described thus: Toxicity in mouse allografted with mouse P388 cells assessed as survival at 25 mg/kg. Type of series: organism-based. The arrangement: dose 25 mg/kg. The conditions noted are these: in vivo.
Series [25] concerns Mus musculus. The series is described as follows: Toxicity in mouse allografted with mouse P388 cells assessed as change in body weight at 100 mg/kg relative to control. It counts as organism-based. The arrangement: dose 100 mg/kg. The conditions noted are these: in vivo.
Series [26] deals with Mus musculus. The series is described as follows: Toxicity in mouse allografted with mouse P388 cells assessed as change in body weight at 50 mg/kg relative to control. Type of series: organism-based. The arrangement: dose 50 mg/kg. The conditions noted are these: in vivo.
The subject of series [27] is Mus musculus. The series is described as follows: Toxicity in mouse allografted with mouse P388 cells assessed as change in body weight at 25 mg/kg relative to control. It counts as organism-based. The arrangement: dose 25 mg/kg. The conditions noted are these: in vivo.
Series [28] concerns P388. The series can be described thus: Antitumor activity against mouse P388 cells allografted in mouse assessed as tumor growth inhibition at 100 mg/kg relative to control. Type of series: functional.
In series [29] the test system is P388. The series can be described thus: Antitumor activity against mouse P388 cells allografted in mouse assessed as tumor growth inhibition at 50 mg/kg relative to control. Type of series: functional.
In series [30] the test system is P388. The series can be described thus: Antitumor activity against mouse P388 cells allografted in mouse assessed as tumor growth inhibition at 25 mg/kg relative to control. Type of series: functional.
Series [31] deals with L1210. The series is described as follows: Antitumor activity against mouse L1210 cells allografted in mouse assessed as tumor growth inhibition at 400 mg/kg relative to control. It counts as functional. The gist of the method: as §1

Molecules are shown by their SMILES.

On to `C[C@H]1CC[C@H](NC(=O)N(CCCl)N=O)CC1`, for which the Activity entry is listed as “Non-toxic” in series [1]; “Non-toxic” in [2]; -6.6 g in [3]; -4.8 g in series [4]; -3.4 g in [5]; -0.2 g in series [6]. Besides, the Activity in series [7] was 0.4 g; in [12] it was “Not Active”; in series [13], “Non-toxic”. The T/C in [8] turned out to be 327%; in series [9], 301%; in [10] it was 256%; in series [11], 187%.

Consider `CN1C[C@H](N)C[C@@H]2c3cccc4[nH]cc(c34)C[C@H]21`, for which, in series [14], the “inhibition (INH)” value amounted to 57%.

Regarding `CN1C[C@H](NC(=O)N(CCCl)N=O)C[C@@H]2c3cccc4[nH]cc(c34)C[C@H]21`, the “inhibition (INH)” value in series [14] is listed as 28%. For the same compound, the Activity entry was “Non-toxic” in [15]; “Non-toxic” in series [16]; “Non-toxic” in [17]; “Non-toxic” in [1]; “Non-toxic” in series [2]; -7.6 g in [18]. Also, the Activity in [19] is listed as -6 g; in series [3], -4 g; in series [4], -2.8 g; in series [5], -1.4 g; in [6] it was -1.2 g. Further, the T/C in [20] came to 390%; in [21], 248%; in [8], 154%; in [9] it was 137%; in series [10] it was 119%.

Take `CN1C[C@H](NC(=O)N(CCCl)N=O)C[C@@H]2c3cccc4c3c(cn4N=O)C[C@H]21`: the “inhibition (INH)” value in series [14] came to 17%. Further, the Activity result in [22], in series [23], in series [24], in series [15], in [16] and in series [17] was “Non-toxic” each time. Besides, the Activity result is “Non-toxic” in series [1]; “Non-toxic” in series [2]; -1.8 g in series [25]; 0 g in series [26]; -0.4 g in [27]; -6.4 g in [18]. Besides, the Activity was -5.2 g in [19]; -3.4 g in [3]; -2.2 g in series [4]; -1.8 g in series [5]; -1.2 g in series [6]. In addition, the T/C in series [28] turned out to be 201%; in [29] it was 166%; in [30], 137%; in [31], 289%; in series [20], 164%; in series [21], 144%. The results for the T/C in [8], in [9] and in [10] were 121%, 117% and 105%, respectively.

For `CN1CC(CO)=C[C@@H]2c3cccc4c3c(cn4N=O)C[C@H]21`, in [14], the “inhibition (INH)” value was found to be 36%.

Turning to `CN1CC(COC(=O)NCCCl)=C[C@@H]2c3cccc4[nH]cc(c34)C[C@H]21`, the “inhibition (INH)” value in series [14] was 87%.

For `CN1CC(CO)=C[C@@H]2c3cccc4[nH]cc(c34)C[C@H]21`, in series [14], the “inhibition (INH)” value is on record as 71%.

For `CC(C)[C@H]1C(=O)N2CCC[C@H]2[C@]2(O)O[C@](NC(=O)[C@@H]3C=C4c5cccc6[nH]cc(c56)C[C@H]4N(C)C3)(C(C)C)C(=O)N12` [ERGOCORNINE], the “inhibition (INH)” value in [14] worked out at 88%.

For the compound `CN1C[C@H](CC#N)C[C@@H]2c3cccc4[nH]c(Cl)c(c34)C[C@H]21` [LERGOTRILE], in series [14], the “inhibition (INH)” value worked out at 71%.

Source of the values: ChEMBL document CHEMBL3228007, “Ergot alkaloids. Synthesis of nitrosourea derivatives of ergolines as potential anticancer agents” (J Med Chem, 1979).
